ChEMBL document CHEMBL4689842, “EUbOPEN Chemogenomics Library wave 1” (2021)

Test system: HEK-293T
Test: Multiplex assay against HEK293T;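 for Population Tubulin-Different-Phenotype (%): share of the cells with healthy nuclei that show this phenotype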
Assay type: toxicity, cell-based
Conditions: human
Procedure, shortened: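 Cells stained live at seeding with Hoechst33342, BioTracker Green Microtubule Cytoskeleton Dye, MitoTracker Red and Annexin V Alexa Fluor 680 were imaged on a CQ1 microscope at 37°C and 5% CO2 after compound addition. Their classification by CellPathfinder machine-learning gating ran from Hoechst high-intensity objects versus normal cells, to healthy, pyknosed or fragmented nuclei among normal cells, to mitotic or apoptotic among pyknosed cells. Tubulin, mitochondrial-mass and membrane-permeability phenotypes are per cents of healthy-nucleus cells.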

[1] = 12 h, 1 µM, compound concentration 1 uM, replicate 1
[2] = 12 h, 1 µM, compound concentration 1 uM, replicate 2
[3] = 12 h, 10 µM, compound concentration 10 uM, replicate 1
[4] = 12 h, 10 µM, compound concentration 10 uM, replicate 2
[5] = 24 h, 1 µM, compound concentration 1 uM, replicate 1
[6] = 24 h, 1 µM, compound concentration 1 uM, replicate 2
[7] = 24 h, 10 µM, compound concentration 10 uM, replicate 1
[8] = 24 h, 10 µM, compound concentration 10 uM, replicate 2
[9] = 48 h, 1 µM, compound concentration 1 uM, replicate 1
[10] = 48 h, 1 µM, compound concentration 1 uM, replicate 2
[11] = 48 h, 10 µM, compound concentration 10 uM, replicate 1
[12] = 48 h, 10 µM, compound concentration 10 uM, replicate 2

Cl.Oc1ccc2c3c1O[C@H]1c4[nH]c5c(c4C[C@@]4(O)[C@@H](C2)N(CC2CC2)CC[C@]314)C[C@@]1(O)[C@H]2Cc3ccc(O)c4c3[C@@]1(CCN2CC1CC1)[C@H]5O4
Population Apoptotic (%) [1]: 47%
Population Fragmented Nuclei (%) [1]: 8%
Population Healthy Nuclei (%) [1]: 45%
Population Hoechst High Intensity Objects (%) [1]: 13%
Population Membrane Permeable-Phenotype (%) [1]: 0%
Population Mitochondria Different-Phenotype (%) [1]: 74%
Population Mitotic Cells (%) [1]: 52%
Population Normal (%) [1]: 86%
Population Pyknosed Nuclei (%) [1]: 45%
Population Tubulin-Different-Phenotype (%) [1]: 46%
Total Cell Count [1]: 294
Population Apoptotic (%) [2]: 10%
Population Fragmented Nuclei (%) [2]: 4%
Population Healthy Nuclei (%) [2]: 38%
Population Hoechst High Intensity Objects (%) [2]: 5%
Population Membrane Permeable-Phenotype (%) [2]: 8%
Population Mitochondria Different-Phenotype (%) [2]: 10%
Population Mitotic Cells (%) [2]: 89%
Population Normal (%) [2]: 94%
Population Pyknosed Nuclei (%) [2]: 56%
Population Tubulin-Different-Phenotype (%) [2]: 12%
Total Cell Count [2]: 128
Population Apoptotic (%) [3]: 40%
Population Fragmented Nuclei (%) [3]: 7%
Population Healthy Nuclei (%) [3]: 49%
Population Hoechst High Intensity Objects (%) [3]: 12%
Population Membrane Permeable-Phenotype (%) [3]: 3%
Population Mitochondria Different-Phenotype (%) [3]: 79%
Population Mitotic Cells (%) [3]: 59%
Population Normal (%) [3]: 87%
Population Pyknosed Nuclei (%) [3]: 43%
Population Tubulin-Different-Phenotype (%) [3]: 33%
Total Cell Count [3]: 253
Population Apoptotic (%) [4]: 7%
Population Fragmented Nuclei (%) [4]: 5%
Population Healthy Nuclei (%) [4]: 45%
Population Hoechst High Intensity Objects (%) [4]: 2%
Population Membrane Permeable-Phenotype (%) [4]: 6%
Population Mitochondria Different-Phenotype (%) [4]: 27%
Population Mitotic Cells (%) [4]: 92%
Population Normal (%) [4]: 97%
Population Pyknosed Nuclei (%) [4]: 48%
Population Tubulin-Different-Phenotype (%) [4]: 22%
Total Cell Count [4]: 294
Population Apoptotic (%) [5]: 43%
Population Fragmented Nuclei (%) [5]: 11%
Population Healthy Nuclei (%) [5]: 38%
Population Hoechst High Intensity Objects (%) [5]: 12%
Population Membrane Permeable-Phenotype (%) [5]: 0%
Population Mitochondria Different-Phenotype (%) [5]: 61%
Population Mitotic Cells (%) [5]: 56%
Population Normal (%) [5]: 87%
Population Pyknosed Nuclei (%) [5]: 50%
Population Tubulin-Different-Phenotype (%) [5]: 37%
Total Cell Count [5]: 307
Population Apoptotic (%) [6]: 6%
Population Fragmented Nuclei (%) [6]: 7%
Population Healthy Nuclei (%) [6]: 53%
Population Hoechst High Intensity Objects (%) [6]: 4%
Population Membrane Permeable-Phenotype (%) [6]: 8%
Population Mitochondria Different-Phenotype (%) [6]: 13%
Population Mitotic Cells (%) [6]: 93%
Population Normal (%) [6]: 95%
Population Pyknosed Nuclei (%) [6]: 39%
Population Tubulin-Different-Phenotype (%) [6]: 26%
Total Cell Count [6]: 164
Population Apoptotic (%) [7]: 35%
Population Fragmented Nuclei (%) [7]: 9%
Population Healthy Nuclei (%) [7]: 58%
Population Hoechst High Intensity Objects (%) [7]: 7%
Population Membrane Permeable-Phenotype (%) [7]: 0%
Population Mitochondria Different-Phenotype (%) [7]: 54%
Population Mitotic Cells (%) [7]: 64%
Population Normal (%) [7]: 92%
Population Pyknosed Nuclei (%) [7]: 32%
Population Tubulin-Different-Phenotype (%) [7]: 30%
Total Cell Count [7]: 308
Population Apoptotic (%) [8]: 11%
Population Fragmented Nuclei (%) [8]: 4%
Population Healthy Nuclei (%) [8]: 73%
Population Hoechst High Intensity Objects (%) [8]: 3%
Population Membrane Permeable-Phenotype (%) [8]: 4%
Population Mitochondria Different-Phenotype (%) [8]: 17%
Population Mitotic Cells (%) [8]: 88%
Population Normal (%) [8]: 96%
Population Pyknosed Nuclei (%) [8]: 22%
Population Tubulin-Different-Phenotype (%) [8]: 23%
Total Cell Count [8]: 399
Population Apoptotic (%) [9]: 43%
Population Fragmented Nuclei (%) [9]: 15%
Population Healthy Nuclei (%) [9]: 44%
Population Hoechst High Intensity Objects (%) [9]: 12%
Population Membrane Permeable-Phenotype (%) [9]: 2%
Population Mitochondria Different-Phenotype (%) [9]: 29%
Population Mitotic Cells (%) [9]: 56%
Population Normal (%) [9]: 87%
Population Pyknosed Nuclei (%) [9]: 39%
Population Tubulin-Different-Phenotype (%) [9]: 31%
Total Cell Count [9]: 368
Population Apoptotic (%) [10]: 10%
Population Fragmented Nuclei (%) [10]: 6%
Population Healthy Nuclei (%) [10]: 77%
Population Hoechst High Intensity Objects (%) [10]: 3%
Population Membrane Permeable-Phenotype (%) [10]: 10%
Population Mitochondria Different-Phenotype (%) [10]: 7%
Population Mitotic Cells (%) [10]: 89%
Population Normal (%) [10]: 96%
Population Pyknosed Nuclei (%) [10]: 15%
Population Tubulin-Different-Phenotype (%) [10]: 23%
Total Cell Count [10]: 260
Population Apoptotic (%) [11]: 29%
Population Fragmented Nuclei (%) [11]: 10%
Population Healthy Nuclei (%) [11]: 69%
Population Hoechst High Intensity Objects (%) [11]: 9%
Population Membrane Permeable-Phenotype (%) [11]: 2%
Population Mitochondria Different-Phenotype (%) [11]: 23%
Population Mitotic Cells (%) [11]: 70%
Population Normal (%) [11]: 90%
Population Pyknosed Nuclei (%) [11]: 19%
Population Tubulin-Different-Phenotype (%) [11]: 21%
Total Cell Count [11]: 462
Population Apoptotic (%) [12]: 14%
Population Fragmented Nuclei (%) [12]: 5%
Population Healthy Nuclei (%) [12]: 83%
Population Hoechst High Intensity Objects (%) [12]: 2%
Population Membrane Permeable-Phenotype (%) [12]: 3%
Population Mitochondria Different-Phenotype (%) [12]: 5%
Population Mitotic Cells (%) [12]: 85%
Population Normal (%) [12]: 97%
Population Pyknosed Nuclei (%) [12]: 10%
Population Tubulin-Different-Phenotype (%) [12]: 16%
Total Cell Count [12]: 731
